Results taken from ChEMBL document CHEMBL4312027, “Synthesis, characterization, and biological activity of a triphenylphosphonium-containing imidazolium salt against select bladder cancer cell lines” (Eur J Med Chem, 2020).
Active and inactive are the calls of the source. The rule behind the calls is not given here.

What was measured:
RT-112 [1] = test: Induction of mitochondrial membrane depolarization in human RT112 cells at 100 uM incubated for 1 hr and measured after 2 hrs recovery time by JC-1 staining based confocal microscopy; format: functional, cell-based
In short: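 RT112 cells plated on glass-bottom dishes and incubated overnight. They were treated for 45 min, then JC-1 (final 10 μg/mL) was added to the medium for a further 15 min. Live cells were imaged by confocal microscopy (ex 485 nm; em 530 and 590 nm) every 15 min for 6 h. Red polarized versus green depolarized mitochondria were scored, with CCCP as positive control.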

RT-112 [2] = test: Mito-toxicity in mitochondria isolated from human RT112 cells assessed as increase in cytochrome C release at 100 uM incubated for 1 hr and measured after 1 to 4 hrs incubation in preservative buffer by Western blot analysis; format: functional

In the case of `N#CC(C#N)=NNc1cccc(Cl)c1`, the Activity (RT-112 [1]) is reported as “Active” and the Activity (RT-112 [2]) is reported as “Active”.
